Assay results taken from ChEMBL document CHEMBL3612025, “Synthesis and biological evaluation of novel aromatic-heterocyclic biphenyls as potent anti-leukemia agents” (Eur J Med Chem, 2015).

Key:
[1] = system: K562; experiment: Antiproliferative activity against human K562 cells after 48 hrs by MTT assay; assay type: functional, cell-based; settings: K562, 48 h
Procedure, shortened: (§1)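 Human CML K562 line grown in RPMI-1640 with 10% FBS, penicillin G and streptomycin (100 units/ml each) at 37°C, 5% CO2. 2000 cells/well were seeded and compounds were added at four concentrations 48 h later, in triplicate. After 48 h exposure, MTT (5 mg/ml) was added for 4 h. Formazan was dissolved in DMSO and read at 490 nm. IC50 is the mean of three experiments.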

[2] = molecular target: Bcr/Abl fusion protein (Homo sapiens, UniProt P00519); experiment: Inhibition of Bcr-Abl (unknown origin) after 60 mins by luminescent kinase assay; assay type: protein assay
[3] = system: K562; experiment: Antiproliferative activity against imatinib-resistant human K562 cells after 48 hrs by MTT assay; assay type: functional, cell-based; settings: K562, 48 h; procedure, shortened: as §1

Sequence of Bcr/Abl fusion protein (P00519 whole entry, the tested form may be a part): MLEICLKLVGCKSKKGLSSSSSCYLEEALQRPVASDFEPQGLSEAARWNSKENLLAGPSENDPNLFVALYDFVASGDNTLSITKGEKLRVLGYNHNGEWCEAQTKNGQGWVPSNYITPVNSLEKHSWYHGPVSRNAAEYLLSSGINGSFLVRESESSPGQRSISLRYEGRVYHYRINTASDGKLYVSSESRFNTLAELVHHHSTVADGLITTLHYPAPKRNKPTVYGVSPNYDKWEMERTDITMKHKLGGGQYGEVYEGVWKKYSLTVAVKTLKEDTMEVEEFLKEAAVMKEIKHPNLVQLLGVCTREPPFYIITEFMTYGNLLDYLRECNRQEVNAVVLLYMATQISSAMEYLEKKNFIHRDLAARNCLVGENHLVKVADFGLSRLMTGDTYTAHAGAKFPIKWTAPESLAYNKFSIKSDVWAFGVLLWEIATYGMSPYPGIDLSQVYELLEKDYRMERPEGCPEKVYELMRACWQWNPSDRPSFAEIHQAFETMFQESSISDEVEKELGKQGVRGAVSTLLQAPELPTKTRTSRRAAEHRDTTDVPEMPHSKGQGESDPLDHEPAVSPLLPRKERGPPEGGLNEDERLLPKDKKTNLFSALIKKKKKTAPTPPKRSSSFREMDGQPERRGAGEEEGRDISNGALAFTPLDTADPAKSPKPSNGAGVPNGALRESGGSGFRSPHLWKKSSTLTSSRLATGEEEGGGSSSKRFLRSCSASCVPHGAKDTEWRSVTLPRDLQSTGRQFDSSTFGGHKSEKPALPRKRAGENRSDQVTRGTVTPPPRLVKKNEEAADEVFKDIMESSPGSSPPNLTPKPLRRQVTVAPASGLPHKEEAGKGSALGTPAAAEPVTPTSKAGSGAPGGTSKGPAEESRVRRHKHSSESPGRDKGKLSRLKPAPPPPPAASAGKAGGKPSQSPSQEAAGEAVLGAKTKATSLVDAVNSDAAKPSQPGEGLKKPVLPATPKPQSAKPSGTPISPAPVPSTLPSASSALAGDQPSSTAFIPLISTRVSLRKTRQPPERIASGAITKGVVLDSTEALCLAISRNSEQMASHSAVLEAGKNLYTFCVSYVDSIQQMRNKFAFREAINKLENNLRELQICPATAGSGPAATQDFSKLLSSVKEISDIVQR
Sequence of Bcr/Abl fusion protein (P11274 whole entry, further chain, the tested form may be a part): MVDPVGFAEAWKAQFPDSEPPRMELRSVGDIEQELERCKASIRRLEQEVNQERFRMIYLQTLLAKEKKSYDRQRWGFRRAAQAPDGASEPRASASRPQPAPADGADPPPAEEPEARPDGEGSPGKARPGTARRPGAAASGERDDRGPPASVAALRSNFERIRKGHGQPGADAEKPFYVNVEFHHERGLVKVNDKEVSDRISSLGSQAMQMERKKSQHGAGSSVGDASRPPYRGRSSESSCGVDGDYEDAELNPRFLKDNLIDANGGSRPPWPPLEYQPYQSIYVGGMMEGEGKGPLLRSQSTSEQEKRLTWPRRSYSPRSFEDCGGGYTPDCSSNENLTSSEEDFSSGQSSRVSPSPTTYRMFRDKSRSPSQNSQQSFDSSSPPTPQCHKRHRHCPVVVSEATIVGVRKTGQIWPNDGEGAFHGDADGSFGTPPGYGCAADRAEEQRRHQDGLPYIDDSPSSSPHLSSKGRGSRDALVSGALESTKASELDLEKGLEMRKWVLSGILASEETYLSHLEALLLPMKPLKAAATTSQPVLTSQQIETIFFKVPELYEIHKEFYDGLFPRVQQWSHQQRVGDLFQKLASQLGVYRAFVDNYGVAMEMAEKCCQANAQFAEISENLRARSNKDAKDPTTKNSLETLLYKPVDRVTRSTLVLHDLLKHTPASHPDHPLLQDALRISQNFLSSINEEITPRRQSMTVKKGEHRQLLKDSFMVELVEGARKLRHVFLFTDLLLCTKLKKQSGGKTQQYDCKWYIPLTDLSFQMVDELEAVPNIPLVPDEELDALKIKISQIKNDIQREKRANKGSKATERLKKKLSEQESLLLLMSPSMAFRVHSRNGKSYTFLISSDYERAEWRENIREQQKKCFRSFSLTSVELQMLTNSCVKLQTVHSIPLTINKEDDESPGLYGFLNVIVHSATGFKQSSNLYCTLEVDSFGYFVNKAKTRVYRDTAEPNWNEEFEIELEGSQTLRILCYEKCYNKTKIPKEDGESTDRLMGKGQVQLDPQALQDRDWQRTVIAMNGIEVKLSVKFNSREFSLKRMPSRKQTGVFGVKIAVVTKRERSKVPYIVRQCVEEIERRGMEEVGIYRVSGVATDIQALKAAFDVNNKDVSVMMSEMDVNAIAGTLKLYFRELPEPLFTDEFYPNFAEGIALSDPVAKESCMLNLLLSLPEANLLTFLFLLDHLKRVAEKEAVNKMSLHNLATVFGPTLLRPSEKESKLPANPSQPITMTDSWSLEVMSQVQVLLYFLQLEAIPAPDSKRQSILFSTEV

| Structure (SMILES) | IC50 [1] [µM] | IC50 [2] [µM] | IC50 [3] [µM] |
| --- | --- | --- | --- |
| COc1cccc(C(=O)N2CCN(C(=O)c3ccc(-c4ccccn4)cc3)CC2)c1 | 12.5 | 0.066 | 57.3 |
| Cc1ccnc(-c2ccc(C(=O)N3CCN(C(=O)c4cccc(C(F)(F)F)c4)CC3)cc2)c1 | 41.6 | 0.112 | 947 |
| Cc1ccnc(-c2ccc(C(=O)N3CCN(C(=O)c4ccc(C(C)(C)C)cc4)CC3)cc2)c1 | 58.3 | > 500 |  |
| Cc1ccnc(-c2ccc(C(=O)N3CCN(C(=O)c4cccc(N(C)C)c4)CC3)cc2)c1 | 31.4 | 19.1 |  |
| Cc1ccc(-c2ccc(C(=O)N3CCN(C(=O)c4cccc(C(F)(F)F)c4)CC3)cc2)cn1 | 47.1 |  |  |
| Cc1ccc(-c2ccc(C(=O)N3CCN(C(=O)c4cccc(F)c4)CC3)cc2)cn1 | 64.5 | > 500 |  |
| Cc1ccc(-c2ccc(C(=O)N3CCN(C(=O)c4cccc(N(C)C)c4)CC3)cc2)cn1 | 110 | > 500 |  |
| COc1cccc(C(=O)N2CCN(C(=O)c3ccc(-c4cccs4)cc3)CC2)c1 | 152 | 89.7 |  |
| O=C(c1ccc(Br)cc1)N1CCN(C(=O)c2ccc(-c3cccs3)cc2)CC1 | 29.9 | 0.073 | 86.3 |
| O=C(c1ccc(-c2cccs2)cc1)N1CCN(C(=O)c2ccc(Cl)cc2Cl)CC1 | 30.5 |  |  |
| O=C(c1ccc(Br)cc1)N1CCN(C(=O)c2ccc(-c3nccs3)cc2)CC1 | > 500 | 0.421 |  |
| O=C(c1ccc(-c2nccs2)cc1)N1CCN(C(=O)c2ccc(Cl)cc2Cl)CC1 | > 500 | > 500 |  |

Second part, the compound after the results:

| IC50 [1] [µM] | IC50 [2] [µM] | IC50 [3] [µM] | Structure (SMILES) |
| --- | --- | --- | --- |
| > 500 |  |  | O=C(c1ccc(-c2ccccn2)cc1)N1CCN(C(=O)c2cccc(F)c2)CC1 |
| > 500 | > 500 |  | O=C(c1ccc(-c2ccccn2)cc1)N1CCN(C(=O)c2cccc(C(F)(F)F)c2)CC1 |
| 178 | 1.16 |  | CC(C)(C)c1ccc(C(=O)N2CCN(C(=O)c3ccc(-c4ccccn4)cc3)CC2)cc1 |
| 29.7 | 45.6 |  | CN(C)c1cccc(C(=O)N2CCN(C(=O)c3ccc(-c4ccccn4)cc3)CC2)c1 |
| 346 |  |  | O=C(c1ccc(-c2cccnc2)cc1)N1CCN(C(=O)c2cccc(C(F)(F)F)c2)CC1 |
| 63.4 | 0.276 | 81.6 | O=C(c1ccc(-c2cccnc2)cc1)N1CCN(C(=O)c2cccc(F)c2)CC1 |
| 140 | 60.7 |  | COc1cccc(C(=O)N2CCN(C(=O)c3ccc(-c4cccnc4)cc3)CC2)c1 |
| > 500 |  |  | CN(C)c1cccc(C(=O)N2CCN(C(=O)c3ccc(-c4cccnc4)cc3)CC2)c1 |
| 74.2 | 63.3 | > 1000 | Cc1ccnc(-c2ccc(C(=O)N3CCN(C(=O)c4cccc(F)c4)CC3)cc2)c1 |
| 76.1 | 0.94 | 494 | COc1cccc(C(=O)N2CCN(C(=O)c3ccc(-c4cc(C)ccn4)cc3)CC2)c1 |
| 261 | 0.143 | 304 | COc1cccc(C(=O)N2CCN(C(=O)c3ccc(-c4ccc(C)nc4)cc3)CC2)c1 |
| 13.5 | 5.05 |  | O=C(c1ccc(-c2cccs2)cc1)N1CCN(C(=O)c2cccc(F)c2)CC1 |
| 96.7 | 0.321 |  | CN(C)c1cccc(C(=O)N2CCN(C(=O)c3ccc(-c4cccs4)cc3)CC2)c1 |
| > 500 | 444 |  | O=C(c1ccc(-c2nccs2)cc1)N1CCN(C(=O)c2cccc(F)c2)CC1 |
| 271 | 0.016 | 492 | COc1cccc(C(=O)N2CCN(C(=O)c3ccc(-c4nccs4)cc3)CC2)c1 |
| 117 | 1.84 |  | CN(C)c1cccc(C(=O)N2CCN(C(=O)c3ccc(-c4nccs4)cc3)CC2)c1 |
| 1.16 |  | 15.7 | Cc1ccc(NC(=O)c2ccc(CN3CCN(C)CC3)cc2)cc1Nc1nccc(-c2cccnc2)n1 [IMATINIB] |
